Source: ChEMBL document CHEMBL5055635, “High-Throughput Crystallography Reveals Boron-Containing Inhibitors of a Penicillin-Binding Protein with Di- and Tricovalent Binding Modes” (J Med Chem, 2021)
Calls of active or inactive are those of the source. The rule behind the calls is not given here.

Tests used:
Pseudomonas aeruginosa [1] = experiment: Inhibition of Pseudomonas aeruginosa PBP3 using bocillin FL as a fluorogenic substrate assessed as residual activity at 1 mM preincubated for 1 hr followed by substrate addition measured after 30 mins by fluorescence anisotropy assay relative to control
In short: (§1)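 Purified PBP (60 nM) preincubated with compound for 1 h at 30 °C in 100 mM sodium phosphate pH 7 with 0.01% Triton. BOCILLIN FL (30 nM) was then added, and fluorescence anisotropy was read after 30 min. Residual activity is the percentage of the uninhibited control. Run in triplicate.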

Pseudomonas aeruginosa [2] = experiment: Synergistic antimicrobial activity against Pseudomonas aeruginosa PAO1 assessed as bacterial growth inhibition in presence of piperacillin incubated for 18 hrs by checkerboard titration method; type: functional, organism-based
Pseudomonas aeruginosa [3] = experiment: Antimicrobial activity against Pseudomonas aeruginosa PAO1 assessed as bacterial growth inhibition incubated for 18 hrs by CLSI protocol based broth microdilution method; type: functional
Haemophilus influenzae [4] = experiment: Inhibition of Haemophilus influenzae PBP3 assessed as residual activity at 1 mM preincubated for 1 hr followed by substrate addition measured after 30 mins by fluorescence anisotropy assay relative to control; in short: as §1
Escherichia coli [5] = experiment: Synergistic antimicrobial activity against Escherichia coli […] assessed as bacterial growth inhibition in presence of piperacillin incubated for 18 hrs by checkerboard titration method; type: functional, organism-based
Acinetobacter baumannii [6] = experiment: Inhibition of Acinetobacter baumannii PBP3 assessed as residual activity at 1 mM preincubated for 1 hr followed by substrate addition measured after 30 mins by fluorescence anisotropy assay relative to control; in short: as §1
Neisseria gonorrhoeae [7] = experiment: Antimicrobial activity against Neisseria gonorrhoeae ATCC 49226 assessed as bacterial growth inhibition incubated for 18 hrs by CLSI protocol based broth microdilution method; type: functional
Neisseria gonorrhoeae [8] = experiment: Inhibition of Neisseria gonorrhoeae PBP2 assessed as residual activity at 1 mM preincubated for 1 hr followed by substrate addition measured after 30 mins by fluorescence anisotropy assay relative to control; in short: as §1
Escherichia coli [9] = experiment: Inhibition of Escherichia coli PBP3 assessed as residual activity at 1 mM preincubated for 1 hr followed by substrate addition measured after 30 mins by fluorescence anisotropy assay relative to control; in short: as §1
Pseudomonas aeruginosa [10] = experiment: Inhibition of Pseudomonas aeruginosa PBP3 at 1 mM using bocillin FL as a fluorogenic substrate preincubated for 0 to 60 mins followed by substrate addition measured after 30 mins by fluorescence anisotropy assay; conditions: time 0-60 min
In short: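 PaPBP3 preincubated with compound for 0, 30 or 60 min before BOCILLIN FL was added to start the reaction. Otherwise the standard FA competition format: 60 nM protein, 30 nM BOCILLIN FL, pH 7 sodium phosphate with 0.01% Triton, 30 °C.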

Pseudomonas aeruginosa [11] = experiment: Antimicrobial activity against permeabilized Pseudomonas aeruginosa assessed as bacterial growth inhibition incubated for 18 hrs by CLSI protocol based broth microdilution method; type: functional; conditions: dose 150 µM
Haemophilus influenzae [12] = experiment: Antimicrobial activity against Haemophilus influenzae ATCC 49766 assessed as bacterial growth inhibition incubated for 18 hrs by CLSI protocol based broth microdilution method; type: functional
Pseudomonas aeruginosa [13] = experiment: Reversible inhibition of Pseudomonas aeruginosa PBP3 using nitrocefin as substrate assessed as increase in irreversibly bound ceftazidime IC50 by two-fold dilution assay; conditions: dose 150.0 µM
Escherichia coli [14] = experiment: Antimicrobial activity against Escherichia coli […] assessed as bacterial growth inhibition incubated for 18 hrs by CLSI protocol based broth microdilution method; type: functional
Acinetobacter baumannii [15] = experiment: Antimicrobial activity against Acinetobacter baumannii ATCC 19606 assessed as bacterial growth inhibition incubated for 18 hrs by CLSI protocol based broth microdilution method; type: functional; conditions: ATCC 19606 = CIP 70.34 = JCM 6841
Pseudomonas aeruginosa [16] = experiment: Inhibition of Pseudomonas aeruginosa PBP3 using bocillin FL as a fluorogenic substrate assessed as residual activity at 100 uM preincubated for 1 hr followed by substrate addition measured after 30 mins by fluorescence anisotropy assay relative to control; in short: as §1
Pseudomonas aeruginosa [17] = experiment: Inhibition of Pseudomonas aeruginosa PBP3 using (2-((benzoyl-D-alanyl)thio)acetic acid) as a substrate assessed as residual activity by measuring substrate turnover at 100 uM incubated for 1 hr followed by substrate addition by absorbance based assay relative to control
In short: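 PaPBP3 (400 nM; 200 nM final) incubated with compound for 1 h at 30 °C in 100 mM sodium phosphate pH 7 with 0.01% Triton. S2d and DTNB (1 mM each, final) were then added, and A412 was followed at 30 °C. Initial rates were corrected for non-enzymatic hydrolysis, measured with 1 mM aztreonam. Residual activity is the percentage of the untreated control. Three technical replicates, standard error.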

SMILES	Activity (Pseudomonas aeruginosa [1])	MIC (Pseudomonas aeruginosa [3])	MIC (Pseudomonas aeruginosa [11])	MIC (Escherichia coli [14])	other results
OB(O)c1cccc(-c2nnn[nH]2)c1	82%	–	–	–	–
CN1CCN(C(=O)CNC(=O)c2ccc3c(c2)B(O)OC3CC(=O)O)CC1=O (stereo unspecified)	–	> 64 µg/mL	> 64 µg/mL	> 64 µg/mL	–
O=C1CN(C(=O)CNC(=O)c2ccc3c(c2)B(O)OC3)CCN1	> 90%	–	–	–	–
CN1CCN(C(=O)CNC(=O)c2ccc3c(c2)B(O)OC3)CC1=O	> 90%	–	–	–	–
O=C(O)C[C@@H]1OB(O)c2ccc(OCc3ccccc3)cc21	20%	–	–	–	–

Now from value to molecule, other results behind:

Activity (Pseudomonas aeruginosa [1])	MIC (Pseudomonas aeruginosa [3])	MIC (Pseudomonas aeruginosa [11])	MIC (Escherichia coli [14])	SMILES	other results
> 90%	–	–	–	CN1CCN(C(=O)[C@@H](Cc2ccccc2)NC(=O)c2ccc3c(c2)B(O)OC3)CC1=O	–
–	> 64 µg/mL	> 64 µg/mL	> 64 µg/mL	NC(=O)[C@H](NC(=O)c1ccc2c(c1)B(O)OC2CC(=O)O)c1ccccc1 (stereo partly specified)	Activity (Pseudomonas aeruginosa [2]): inactive; Activity (Haemophilus influenzae [4]): 32%; Activity (Escherichia coli [5]): inactive; Activity (Acinetobacter baumannii [6]): 73%; MIC (Neisseria gonorrhoeae [7]): > 64 µg/mL; Activity (Neisseria gonorrhoeae [8]): > 90%; Activity (Escherichia coli [9]): > 90%; inhibition (Pseudomonas aeruginosa [10]): inactive; MIC (Haemophilus influenzae [12]): > 64 µg/mL; inhibition (Pseudomonas aeruginosa [13]): inactive; MIC (Acinetobacter baumannii [15]): > 64 µg/mL
–	> 64 µg/mL	> 64 µg/mL	> 64 µg/mL	COC(=O)[C@H](NC(=O)c1ccc2c(c1)B(O)OC2)c1ccccc1	Activity (Pseudomonas aeruginosa [16]): > 90%; Activity (Pseudomonas aeruginosa [17]): > 90%
–	> 64 µg/mL	> 64 µg/mL	> 64 µg/mL	O=C(c1ccc2c(c1)B(O)OC2)N(Cc1ccccc1)Cc1ccccc1	Activity (Pseudomonas aeruginosa [16]): 87%
